Results of several laboratories.
Each line is one published result; the experiments were not run side by side.
MAPK14: Mitogen-activated protein kinase 14 (MAPK14, Homo sapiens, UniProt Q16539)
MAPK14 T106M: Mitogen-activated protein kinase 14 (MAPK14, Homo sapiens, UniProt Q16539, T106M)

SMILES	target	observed	mode	method	tested at	quantity	value
Cc1nc(Cc2cccc(C(F)(F)F)c2)sc1-c1ccc(C(N)=O)nc1	MAPK14	cell-free assay	–	competition with immobilised ligand	1 µM	remaining binding	100%
FC(F)c1nc2ccccc2n1-c1nc(N2CCOCC2)nc(N2CCOCC2)n1	MAPK14	enzyme activity	inhibitor	–	10 µM	remaining activity	89%
Cc1cc(NC(=O)c2cccc3cc(-c4cccc5[nH]nc(N)c45)ccc23)ccc1F	MAPK14 T106M	enzyme activity	inhibitor	–	0.1 µM	activity vs control	96%
COc1cc(-c2cn(C3CCc4c(F)cccc4N(CC(F)(F)F)C3=O)nn2)ccc1-n1cnc(C)c1 (centres unmarked)	MAPK14	cell-free assay	–	competition with immobilised ligand	1 µM	remaining binding	100%
CSc1nc(-c2ccnc(N[C@@H](C)c3ccccc3)c2)c(-c2ccc(F)cc2)[nH]1 (racemic)	MAPK14	cell-free assay	–	–	0.5 µM	remaining signal	7.64%
CN(c1ccnc(CNc2nc(Nc3ccc4c(c3)CC(=O)N4)ncc2C(F)(F)F)n1)S(C)(=O)=O	MAPK14	cell-free assay	–	competition with immobilised ligand	1 µM	remaining binding	92%
Oc1ccc(-c2nc(-c3ccncc3)c(-c3ccc(F)cc3)[nH]2)cc1	MAPK14	cell-free assay	–	–	0.5 µM	remaining signal	7.42%
Nc1ncnc2occ(-c3ccc(NC(=O)Nc4cc(C(F)(F)F)ccc4F)cc3)c12	MAPK14	cell-free assay	inhibitor	–	20 µM	remaining signal	0%
Cc1ccc(Nc2nccc(N(C)c3ccc4c(C)n(C)nc4c3)n2)cc1S(N)(=O)=O	MAPK14 T106M	enzyme activity	inhibitor	–	0.3 µM	inhibition	4%
Nc1nc(NC2CCCCC2)sc1C(=O)c1ccccc1	MAPK14	enzyme activity	inhibitor	–	10 µM	remaining activity	24%
O=C(NS(=O)(=O)c1ccc(NCC2CCOCC2)c([N+](=O)[O-])c1)c1ccc(N2CCN(Cc3ccc(C(F)(F)F)cc3-c3ccc(Cl)cc3)CC2)cc1Oc1cnc2[nH]ccc2c1	MAPK14	cell-free assay	–	competition with immobilised ligand	1 µM	remaining binding	97%
O=C(Nc1cnn(-c2csc(C(=O)NC3COC3)c2)c1)Nc1ccccc1Cl	MAPK14	enzyme activity	inhibitor	–	5 µM	remaining activity	142%
Cc1cnc(NC2CCOCC2)nc1-n1cnc(C(=O)NC(CN)c2cc(F)cc(Cl)c2)c1 (centres unmarked)	MAPK14 T106M	enzyme activity	inhibitor	radiometric	1 µM	remaining activity	55%
CC(C)(C)c1nc(-c2cccc(NS(=O)(=O)c3c(F)cccc3F)c2F)c(-c2ccnc(N)n2)s1	MAPK14	enzyme activity	inhibitor	radiometric	1 µM	remaining activity	111%
CC(C)(O)c1cncc(-c2nc3ccc(F)cc3n2C2CC2)c1	MAPK14	cell-free assay	–	competition with immobilised ligand	1 µM	remaining binding	100%
CNC(=O)c1cc(Oc2ccc(NC(=O)Nc3ccc(Cl)c(C(F)(F)F)c3)cc2)ccn1	MAPK14	enzyme activity	inhibitor	–	10 µM	inhibition	84%
COc1cc(/C=C/C(=O)CC(=O)/C=C/c2ccc(O)c(OC)c2)ccc1O	MAPK14	enzyme activity	inhibitor	–	1 µM	activity vs control	104%
CCN(CC)CCNC(=O)c1c(C)[nH]c(/C=C2\C(=O)Nc3ccc(F)cc32)c1C	MAPK14 T106M	enzyme activity	inhibitor	–	10 µM	inhibition	9%
O=C1NC(c2ccccn2)Sc2ccccc21 (centres unmarked)	MAPK14	cell-free assay	–	competition with immobilised ligand	1 µM	remaining binding	81%
Cc1ccc(NC(=O)c2ccc(C)c(C(F)(F)F)c2)cc1C#Cc1nn(C2CCC(O)CC2)c2ncnc(N)c12 (centres unmarked)	MAPK14 T106M	enzyme activity	inhibitor	–	10 µM	remaining activity	88%
